Key:
Mus musculus [1] = test: Toxicity in ob/ob mouse assessed as effect on hepatic tryglyceride level at 10 to 30 mg/kg, po bid administered for 28 days measured up to post last dose; assay type: organism-based; conditions: in vivo, 672 h
Method in brief: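 Male ob/ob mice (9 weeks) dosed orally twice daily for 4 weeks, vehicle 0.5% MC. Plasma glucose measured by portable glucometer at 2 and 4 weeks. Liver TG assessed at the end of treatment. Mean ± SEM (n = 10), Dunnett's test versus vehicle.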

[2] = AUC (0 to infinity) in ICR mouse at 2 mg/kg, iv administered as single dose by LC/MS/MS analysis; assay type: ADME, organism-based; design: dose 2 mg/kg, route intravenous, time infinity; conditions: in vivo
Method in brief: (§1)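 Male ICR mice (8 weeks) fasted overnight and fed 7 h post-dose. Dosing was either a single IV dose of 2 mg/kg in saline or a single oral dose of 10 mg/kg in 0.5 w/v% MC. Orbital plexus blood was taken under anesthesia at serial times to 24 h. Plasma was extracted with acetonitrile/methanol plus internal standard and quantified by LC/MS/MS.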

[3] = AUC (0 to 1.5 hrs) in C57BL/6J mouse pancreas at 10 mg/kg, po administered as single dose by LC/MS/MS analysis; assay type: ADME, organism-based; design: dose 10 mg/kg, time < 1.5 hr, route oral; conditions: in vivo
[4] = Ratio of AUC (0 to 1.5 hrs) in C57BL/6J mouse liver to plasma at 30 mg/kg, po administered as single dose by LC/MS/MS analysis; assay type: ADME, organism-based; conditions: liver and plasma, read-out: Ratio AUC
[5] = AUC (0 to 1.5 hrs) in C57BL/6J mouse plasma at 30 mg/kg, po administered as single dose by LC/MS/MS analysis; assay type: ADME, organism-based; design: dose 30 mg/kg, time < 1.5 hr, route oral
[6] = Ratio of AUC (0 to 1.5 hrs) in C57BL/6J mouse liver to plasma at 100 mg/kg, po administered as single dose by LC/MS/MS analysis; assay type: ADME, organism-based; conditions: liver and plasma, read-out: Ratio AUC
Method in brief: (§2)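 Overnight-fasted male C57BL/6J mice (8 weeks) given a single oral dose (10, 30 or 100 mg/kg) in 0.1 w/v% Tween80 / 0.5 w/v% MC. Plasma taken via postcaval vein, liver and pancreas dissected and homogenized at 0.5, 1 and 1.5 h. LC/MS/MS with internal standard after acetonitrile/methanol extraction. AUC0-1.5h by trapezoidal rule, mean ± SD (n = 3). Kp = AUCtissue/AUCplasma. L/P = AUCliver/AUCpancreas.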

[7] = Ratio of AUC (0 to 1.5 hrs) in C57BL/6J mouse pancreas to plasma at 10 mg/kg, po administered as single dose by LC/MS/MS analysis; assay type: ADME, organism-based; conditions: pancreas and plasma, read-out: Ratio AUC
[8] = AUC (0 to 1.5 hrs) in C57BL/6J mouse liver at 10 mg/kg, po administered as single dose by LC/MS/MS analysis; assay type: ADME, organism-based; design: time < 1.5 hr, dose 10 mg/kg, route oral; conditions: in vivo
[9] = AUC (0 to 1.5 hrs) in C57BL/6J mouse pancreas at 30 mg/kg, po administered as single dose by LC/MS/MS analysis; assay type: ADME, organism-based; design: time < 1.5 hr, dose 30 mg/kg, route oral; conditions: in vivo
[10] = Ratio of AUC (0 to 1.5 hrs) in C57BL/6J mouse pancreas to plasma at 100 mg/kg, po administered as single dose by LC/MS/MS analysis; assay type: ADME, organism-based; conditions: pancreas and plasma, read-out: Ratio AUC; method in brief: as §2
[11] = Terminal half life in ICR mouse at 10 mg/kg, po administered as single dose by LC/MS/MS analysis; assay type: ADME, organism-based; conditions: in vivo, read-out: beta t1/2 (converted); method in brief: as §1
[12] = Tmax in ICR mouse at 10 mg/kg, po administered as single dose by LC/MS/MS analysis; assay type: ADME, organism-based; conditions: in vivo; method in brief: as §1
[13] = AUC (0 to 1.5 hrs) in C57BL/6J mouse plasma at 100 mg/kg, po administered as single dose by LC/MS/MS analysis; assay type: ADME, organism-based; design: time < 1.5 hr, dose 100 mg/kg, route oral; method in brief: as §2
[14] = Ratio of AUC (0 to 1.5 hrs) in C57BL/6J mouse liver to plasma at 10 mg/kg, po administered as single dose by LC/MS/MS analysis; assay type: ADME, organism-based; conditions: liver and plasma, read-out: Ratio AUC
[15] = Ratio of AUC (0 to 1.5 hrs) in C57BL/6J mouse liver to pancreas at 10 mg/kg, po administered as single dose by LC/MS/MS analysis; assay type: ADME, organism-based; conditions: in vivo
[16] = Cytotoxicity against rat primary hepatocytes assessed as reduction in cell viability after 24 hrs by AlamarBlue assay; assay type: cell-based, Hepatocyte
Method in brief: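 Hepatocytes isolated from male SD rats (7 weeks) by two-step collagenase perfusion. Seeded at 2–3×10^4/well on collagen in modified WE medium with 10% FBS, dexamethasone and insulin, switched to serum-free medium at 4 h. At 20–24 h exposed 24 h to 1–100 µM final, 1% DMSO vehicle. Viability read by alamarBlue.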

[17] = AUC (0 to 1.5 hrs) in C57BL/6J mouse liver at 30 mg/kg, po administered as single dose by LC/MS/MS analysis; assay type: ADME, organism-based; design: dose 30 mg/kg, time < 1.5 hr, route oral; conditions: in vivo
[18] = AUC (0 to 1.5 hrs) in C57BL/6J mouse plasma at 10 mg/kg, po administered as single dose by LC/MS/MS analysis; assay type: ADME, organism-based; design: time < 1.5 hr, dose 10 mg/kg, route oral
[19] = Primary phase half life in ICR mouse at 2 mg/kg, iv administered as single dose by LC/MS/MS analysis; assay type: ADME, organism-based; conditions: in vivo, read-out: alphat1/2 (converted); method in brief: as §1
[20] = biological target: Voltage-gated inwardly rectifying potassium channel KCNH2 (Homo sapiens, UniProt Q12809); test: Inhibition of human ERG expressed in HEK293 cells at -80 holding potential by whole patch clamp assay; assay type: cell-based
Method in brief: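 Whole-cell patch clamp on HEK293 stably expressing hERG, perfused at 26.0 ± 2.0 °C. Holding potential −80 mV. Steps to −40 to +20 mV for 1.5 s, then −50 mV for 1.5 s, repeated every 15 s. Concentrations 3–300 µM, 0.1% DMSO vehicle, E-4031 positive control.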

[21] = Ratio of AUC (0 to 1.5 hrs) in C57BL/6J mouse liver to pancreas at 30 mg/kg, po administered as single dose by LC/MS/MS analysis; assay type: ADME, organism-based; conditions: in vivo
[22] = Clearance in ICR mouse plasma at 2 mg/kg, iv administered as single dose by LC/MS/MS analysis; assay type: ADME, organism-based; method in brief: as §1
[23] = Cmax in ICR mouse at 10 mg/kg, po administered as single dose by LC/MS/MS analysis; assay type: ADME, organism-based; design: dose 10 mg/kg, route oral; conditions: in vivo; method in brief: as §1
[24] = Volume of distribution at steady state in ICR mouse at 2 mg/kg, iv administered as single dose by LC/MS/MS analysis; assay type: ADME, organism-based; conditions: in vivo, read-out: Vdss; method in brief: as §1
[25] = AUC (0 to infinity) in ICR mouse at 10 mg/kg, po administered as single dose by LC/MS/MS analysis; assay type: ADME, organism-based; design: dose 10 mg/kg, route oral, time infinity; conditions: in vivo; method in brief: as §1
[26] = Cytotoxicity against CHOK1 cells assessed as reduction in cell viability after 24 hrs by WST1 assay; assay type: cell-based, Cricetulus griseus; conditions: chinese hamster, CHO-K1 cells
Method in brief: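 CHO-K1 cells plated at 6000/well in Ham's F12K with 2% FBS and 1 mM L-glutamine plus antibiotics, incubated overnight at 37 °C, 5% CO2. Exposed 24 h to compound at 1–100 µM final, with 1% DMSO vehicle and benzbromarone positive control. Viability read by WST-1.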

Mus musculus [27] = test: Toxicity in C57BL/6J mouse assessed as hypoglycemia at <100 mg/kg, po measured up to 300 mins by glucometric method; assay type: organism-based; conditions: in vivo, 5 h
Method in brief: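 Male C57BL/6J mice (8 weeks) fasted 2 h and dosed orally at time 0 (n = 8/group). Tail vein glucose measured by glucometer at 0, 60, 120, 180, 240 and 300 min. Hypoglycemia defined as plasma glucose < 60 mg/dL. Mean ± SEM, Dunnett's test.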

[28] = Ratio of AUC (0 to 1.5 hrs) in C57BL/6J mouse liver to pancreas at 100 mg/kg, po administered as single dose by LC/MS/MS analysis; assay type: ADME, organism-based; conditions: in vivo; method in brief: as §2
[29] = Ratio of AUC (0 to 1.5 hrs) in C57BL/6J mouse pancreas to plasma at 30 mg/kg, po administered as single dose by LC/MS/MS analysis; assay type: ADME, organism-based; conditions: pancreas and plasma, read-out: Ratio AUC
[30] = Terminal half life in ICR mouse at 2 mg/kg, iv administered as single dose by LC/MS/MS analysis; assay type: ADME, organism-based; conditions: in vivo, read-out: beta t1/2 (converted); method in brief: as §1
[31] = AUC (0 to 1.5 hrs) in C57BL/6J mouse liver at 100 mg/kg, po administered as single dose by LC/MS/MS analysis; assay type: ADME, organism-based; design: time < 1.5 hr, dose 100 mg/kg, route oral; conditions: in vivo; method in brief: as §2
[32] = Oral bioavailability in ICR mouse at 10 mg/kg administered as single dose by LC/MS/MS analysis; assay type: ADME, organism-based; conditions: in vivo; method in brief: as §1
[33] = AUC (0 to 1.5 hrs) in C57BL/6J mouse pancreas at 100 mg/kg, po administered as single dose by LC/MS/MS analysis; assay type: ADME, organism-based; design: time < 1.5 hr, dose 100 mg/kg, route oral; conditions: in vivo; method in brief: as §2

Sequence of Voltage-gated inwardly rectifying potassium channel KCNH2 (Q12809 whole entry, the tested form may be a part): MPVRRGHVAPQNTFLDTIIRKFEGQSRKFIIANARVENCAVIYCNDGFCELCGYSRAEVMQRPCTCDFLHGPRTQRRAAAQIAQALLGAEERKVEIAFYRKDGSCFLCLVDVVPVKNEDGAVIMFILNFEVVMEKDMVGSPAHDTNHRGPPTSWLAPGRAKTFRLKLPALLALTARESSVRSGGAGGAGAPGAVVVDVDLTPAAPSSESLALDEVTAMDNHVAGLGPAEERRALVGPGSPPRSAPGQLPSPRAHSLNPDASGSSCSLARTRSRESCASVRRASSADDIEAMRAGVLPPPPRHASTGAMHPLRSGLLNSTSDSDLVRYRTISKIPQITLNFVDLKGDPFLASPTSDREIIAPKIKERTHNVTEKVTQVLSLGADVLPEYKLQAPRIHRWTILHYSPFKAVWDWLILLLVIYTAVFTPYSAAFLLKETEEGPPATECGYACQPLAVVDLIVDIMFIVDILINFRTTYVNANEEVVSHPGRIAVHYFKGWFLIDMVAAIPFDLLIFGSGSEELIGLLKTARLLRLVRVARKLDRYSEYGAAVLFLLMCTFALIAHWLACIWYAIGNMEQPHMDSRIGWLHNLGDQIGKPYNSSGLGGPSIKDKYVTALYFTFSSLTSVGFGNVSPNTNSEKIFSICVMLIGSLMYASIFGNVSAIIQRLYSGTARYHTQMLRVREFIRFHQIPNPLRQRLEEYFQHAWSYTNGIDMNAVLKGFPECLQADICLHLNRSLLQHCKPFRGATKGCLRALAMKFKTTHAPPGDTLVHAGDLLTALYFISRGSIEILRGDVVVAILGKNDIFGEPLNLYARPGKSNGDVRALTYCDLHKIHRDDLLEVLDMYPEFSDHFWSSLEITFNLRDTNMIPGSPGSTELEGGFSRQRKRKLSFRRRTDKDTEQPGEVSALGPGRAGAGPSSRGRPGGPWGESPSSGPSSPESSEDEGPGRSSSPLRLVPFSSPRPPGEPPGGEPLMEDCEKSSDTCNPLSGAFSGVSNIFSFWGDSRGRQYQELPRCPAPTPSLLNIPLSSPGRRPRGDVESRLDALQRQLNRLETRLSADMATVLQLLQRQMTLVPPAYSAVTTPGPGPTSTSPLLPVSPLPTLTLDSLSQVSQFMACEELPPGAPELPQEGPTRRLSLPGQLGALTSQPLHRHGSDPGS

Structure (SMILES): CCN(CC(=O)O)CC(=O)N1CCC[C@H]1c1cc(C(=O)Nc2ncc(F)s2)c(C)s1
- Activity (Mus musculus [1]): Non-Toxic
- AUC(0-inf) [2]: 8580 ng·h/mL
- AUC [3]: 433 ng·h/g
- Kp [4]: 1.6
- AUC(0-t) at 1.5 h [5]: 17700 ng·h/mL
- Kp [6]: 1.7
- Kp [7]: 0.064
- AUC [8]: 8910 ng·h/g
- AUC [9]: 1430 ng·h/g
- Kp [10]: 0.12
- half-life [11]: 2 h
- Tmax [12]: 0.25 h
- AUC(0-t) at 1.5 h [13]: 86900 ng·h/mL
- Kp [14]: 1.3
- Ratio AUC [15]: 20.6
- CC50 at 24 h [16]: > 100 µM
- AUC [17]: 32300 ng·h/g
- AUC(0-t) at 1.5 h [18]: 6750 ng·h/mL
- half-life [19]: 0.47 h
- IC50 [20]: > 300 µM
- Ratio AUC [21]: 22.5
- clearance [22]: 3.88 mL/min/kg
- Cmax [23]: 3020 ng/mL
- Vd [24]: 0.31 L/kg
- AUC(0-inf) [25]: 8600 ng·h/mL
- CC50 at 24 h [26]: > 100 µM
- Activity (Mus musculus [27]): Non-Toxic
- Ratio AUC [28]: 14
- Kp [29]: 0.081
- half-life [30]: 1.6 h
- AUC [31]: 148000 ng·h/g
- bioavailability [32]: 20%
- AUC [33]: 10500 ng·h/g

Source: ChEMBL document CHEMBL4270548, “Discovery of a potent glucokinase activator with a favorable liver and pancreas distribution pattern for the treatment of type 2 diabetes mellitus” (Eur J Med Chem, 2018)
